The target of data set [1] is T1, Adrenergic receptor alpha-1 (Rattus norvegicus, UniProt P15823+P23944+P43140).
T1 sequence (P15823 whole entry): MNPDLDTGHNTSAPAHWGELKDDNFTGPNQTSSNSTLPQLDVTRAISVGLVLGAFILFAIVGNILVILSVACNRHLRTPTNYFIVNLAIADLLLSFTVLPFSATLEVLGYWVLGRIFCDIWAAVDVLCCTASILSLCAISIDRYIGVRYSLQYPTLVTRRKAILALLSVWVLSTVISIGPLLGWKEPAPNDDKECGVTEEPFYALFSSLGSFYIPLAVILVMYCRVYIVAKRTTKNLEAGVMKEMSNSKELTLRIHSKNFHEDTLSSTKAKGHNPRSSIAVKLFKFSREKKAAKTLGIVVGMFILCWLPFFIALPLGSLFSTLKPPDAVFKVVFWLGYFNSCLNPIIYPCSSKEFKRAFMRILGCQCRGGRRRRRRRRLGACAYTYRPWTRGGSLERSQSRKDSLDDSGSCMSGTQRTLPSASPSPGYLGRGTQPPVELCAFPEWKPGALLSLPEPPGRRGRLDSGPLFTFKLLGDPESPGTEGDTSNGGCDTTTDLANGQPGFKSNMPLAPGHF
T1 sequence (P23944 whole entry): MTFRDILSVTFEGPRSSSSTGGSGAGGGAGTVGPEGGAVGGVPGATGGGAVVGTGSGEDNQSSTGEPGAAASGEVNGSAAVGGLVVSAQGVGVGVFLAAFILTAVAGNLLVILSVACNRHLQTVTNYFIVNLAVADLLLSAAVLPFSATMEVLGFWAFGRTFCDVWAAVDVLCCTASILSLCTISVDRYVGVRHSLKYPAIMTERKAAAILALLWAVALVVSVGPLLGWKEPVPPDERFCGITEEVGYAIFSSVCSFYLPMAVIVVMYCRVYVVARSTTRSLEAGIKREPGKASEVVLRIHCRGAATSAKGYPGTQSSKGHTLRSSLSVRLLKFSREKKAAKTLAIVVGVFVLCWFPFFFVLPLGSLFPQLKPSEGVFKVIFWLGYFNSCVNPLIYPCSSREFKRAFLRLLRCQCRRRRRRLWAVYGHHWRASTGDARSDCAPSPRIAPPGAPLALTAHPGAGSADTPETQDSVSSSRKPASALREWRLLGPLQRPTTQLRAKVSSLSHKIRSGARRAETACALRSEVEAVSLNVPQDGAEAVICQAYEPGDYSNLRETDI
T1 sequence (P43140 whole entry): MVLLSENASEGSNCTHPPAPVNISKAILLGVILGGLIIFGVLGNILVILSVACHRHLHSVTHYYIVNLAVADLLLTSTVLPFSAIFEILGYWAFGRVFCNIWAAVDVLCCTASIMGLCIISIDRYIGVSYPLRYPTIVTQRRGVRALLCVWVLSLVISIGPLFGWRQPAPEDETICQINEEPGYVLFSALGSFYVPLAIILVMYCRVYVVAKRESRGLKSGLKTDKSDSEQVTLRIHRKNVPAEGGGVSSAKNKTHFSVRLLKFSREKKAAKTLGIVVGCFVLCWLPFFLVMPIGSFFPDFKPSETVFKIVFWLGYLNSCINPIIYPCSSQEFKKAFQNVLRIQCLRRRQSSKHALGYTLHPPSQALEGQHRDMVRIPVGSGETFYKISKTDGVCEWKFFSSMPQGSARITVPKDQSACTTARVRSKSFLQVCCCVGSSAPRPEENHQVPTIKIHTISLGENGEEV
The experiment in a line: Displacement of [3H]prazosin from adrenoceptor alpha1 in Sprague-Dawley rat brain after 45 mins by scintillation counting. A digest of the protocol:
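Crude P2 membranes from male Sprague–Dawley rat brain (250–280 g), 0.2–0.3 mg protein. Radioligand 1 nM: [3H]2BFI for I2, [3H]prazosin for α1, [3H]RX821002 for α2. Non-specific binding defined by 10 µM BU224 (I2), 10 µM phenylephrine (α1) or 10 µM rauwolscine (α2). 11 concentrations from 0.01 nM to 100 µM, triplicate, 45 min at RT. Filtration and scintillation counting; Ki by Cheng–Prusoff.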

Data set [2] has as its target T2, Alpha-2A adrenergic receptor (Homo sapiens, UniProt P08913).
T2 sequence (P08913 whole entry): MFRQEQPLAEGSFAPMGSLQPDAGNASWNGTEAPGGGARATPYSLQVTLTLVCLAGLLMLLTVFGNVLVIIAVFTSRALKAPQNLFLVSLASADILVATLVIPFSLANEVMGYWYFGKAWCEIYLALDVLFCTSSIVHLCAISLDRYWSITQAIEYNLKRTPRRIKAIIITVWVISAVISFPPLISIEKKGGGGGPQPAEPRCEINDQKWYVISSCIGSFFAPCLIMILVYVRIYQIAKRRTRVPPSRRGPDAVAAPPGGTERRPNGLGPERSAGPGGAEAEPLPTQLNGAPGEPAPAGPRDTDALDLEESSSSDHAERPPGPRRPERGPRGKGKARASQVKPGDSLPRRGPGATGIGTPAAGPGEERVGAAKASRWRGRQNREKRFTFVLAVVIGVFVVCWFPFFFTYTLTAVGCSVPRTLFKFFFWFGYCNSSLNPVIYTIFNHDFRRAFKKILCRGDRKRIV
As to the kind of experiment: Agonist activity at human adrenoceptor alpha2A expressed in CHOK1 cells assessed as stimulation of agonist-induced [35S]GTPgammaS binding by scintillation counting. Type of data set: functional, cell-based, CHO-K1. A digest of the protocol: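 Membranes from CHO-K1 cells stably expressing human α2A-adrenoceptor; 5 µg protein incubated with serial dilutions of agonist and 0.1 nM [35S]GTPγS in Tris buffer pH 7.4 with 1 µM GDP, MgCl2, NaCl, 30 min at RT. Filtered and counted by scintillation.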

For data set [3], the system named is Rattus norvegicus. The experiment in a line: Toxicity in Sprague-Dawley rat assessed as loss of spontaneous locomotory activity at 10 to 2000 ug/kg, ip measured within 5 to 8 mins. The class given is organism-based. Conditions: in vivo. A digest of the protocol: (§1)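 Male Sprague–Dawley rats (250–270 g) were handled by the experimenter one day before testing. Compound was dissolved in sterile saline and given i.p. If no loss of righting reflex occurred after 5 min, the dose was repeated, up to 2000 µg/kg cumulative. Animals were watched for righting reflex, locomotion, motor coordination and behaviour. Righting reflex was scored at 30 min.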

Data set [4] deals with Rattus norvegicus. The experiment in a line: Anxiolytic activity in Sprague-Dawley rat assessed as loss of righting reflex at 10 ug/kg, ip measured after 30 mins. The class given is functional, organism-based. A digest of the protocol: as §1
The subject of data set [5] is Rattus norvegicus. As to the kind of experiment: Antihypertensive activity in Wistar rat assessed as inhibition of methoxamine-induced change in heart rate at 0.1 mg/kg, iv co-administered with 20 ug/kg/min methoxamine challenge. Type of data set: functional, organism-based. More on the design: dose 0.1 mg/kg. A digest of the protocol: (§2)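 Male Wistar rats (200–290 g) anaesthetized with i.p. thiopental 70 mg/kg, maintained by thiopental infusion, 36–37 °C. Carotid catheter for BP/HR, jugular line for infusion. Methoxamine i.v. infusion 10 or 20 µg/kg/min began 10 min before 0.1 mg/kg i.v. bolus. Readout is ΔMAP or ΔHR from time 0. Five to seven rats per group; repeated-measures ANOVA.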

The test system of data set [6] is Rattus norvegicus. The experiment in a line: Antihypertensive activity in Wistar rat assessed as inhibition of methoxamine-induced change in blood pressure at 0.1 mg/kg, iv administered 10 mins after methoxamine challenge. Type of data set: functional. A digest of the protocol:
as §2

For data set [7], the system named is Rattus norvegicus. As to the kind of experiment: Antihypertensive activity in Wistar rat assessed as inhibition of methoxamine-induced change in heart rate at 0.1 mg/kg, iv administered 10 mins after 10 ug/kg/min methoxamine challenge. Type of data set: functional, organism-based. On the set-up: dose 0.1 mg/kg. A digest of the protocol:
as §2

Activity calls are given as the source filed them. No cut-off for these calls is given here.

`Cl.c1ccc2c(c1)cnn2CC1=NCCN1` returned a Ki in data set [1] of 0.272 µM. The EC50 in data set [2] came to 4.5 µM.
In turn, `Cc1cccc2cnn(CC3=NCCN3)c12.Cl` came in with a Ki in data set [1] of 0.101 µM. Besides, the EC50 in data set [2] came to 17.4 µM.
`Cl.Clc1cccc2cnn(CC3=NCCN3)c12`: the Activity entry is given as “Toxic” in data set [3] and -47.7 mmHg in data set [6]. Further, the Ki in data set [1] came to 0.0141 µM. Moreover, the outcome in data set [4] and in data set [7] was inactive. For the same compound, in data set [2], the EC50 is 16.6 µM. In addition, in data set [5], the outcome was Active.
